Test results: ChEMBL document CHEMBL1135716, “A three-dimensional quantitative structure-activity relationship study of heparin-binding epidermal growth factor shedding inhibitors using comparative molecular field analysis” (J Med Chem, 2002)

Test: Heparin-binding epidermal growth factor (HB-EGF) shedding inhibition
Procedure, shortened: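 Cell-based shedding assay using HT-1080 fibrosarcoma transfectants that express human placental alkaline phosphatase-tagged HB-EGF. Cells were grown 24 h at 2×10^5/well in MEM with 10% FCS, washed, and preincubated 30 min with compound in MEM containing 1% DMSO. They were then stimulated with 60 nM TPA for 60 min. Supernatant was heated 10 min at 65 °C, then given p-nitrophenyl phosphate substrate (pH 9.8) for 2 h, and A405 was read. IC50 was taken from a concentration series.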

SMILES	IC50
CCOCCCOc1ccc(S(=O)(=O)N2Cc3cc(O)c(O)cc3C[C@@H]2C(=O)NO)cc1	0.21 µM
NS(=O)(=O)c1ccc(-c2ccc(S(=O)(=O)N3Cc4ccccc4C[C@@H]3C(=O)NO)cc2)cc1	20 µM
Cc1ccc(S(=O)(=O)N2Cc3ccccc3C[C@@H]2C(=O)NO)cc1	0.83 µM
CC(C)COCCCOc1ccc(S(=O)(=O)N2Cc3nccnc3C[C@@H]2C(=O)NO)cc1	0.56 µM
Cc1ccc(S(=O)(=O)N2Cc3cc(O)c(O)cc3C[C@@H]2C(=O)NO)s1	5.4 µM
C=Cc1ccc(S(=O)(=O)N2Cc3nccnc3C[C@@H]2C(=O)NO)cc1	1.1 µM
COc1ccc(S(=O)(=O)N2Cc3cc(NC(=O)[C@H](N)Cc4ccccc4)ccc3C[C@@H]2C(=O)NO)cc1	0.57 µM
O=C(NO)[C@H]1Cc2nccnc2CN1S(=O)(=O)c1cccnc1	6.9 µM
O=C(NO)[C@H]1Cc2nccnc2CN1S(=O)(=O)c1ccc(Oc2ccc(Oc3ccccc3)cc2)cc1	6.1 µM
O=C(NO)[C@H]1Cc2nccnc2CN1S(=O)(=O)c1ccc([N+](=O)[O-])cc1	70 µM
O=C(NO)[C@H]1Cc2nccnc2CN1S(=O)(=O)c1ccc(C(F)(F)F)cc1	40 µM
O=C(NO)[C@H]1Cc2nccnc2CN1S(=O)(=O)c1ccc(-c2ccccc2)cc1	1.5 µM
COc1ccc(S(=O)(=O)N2Cc3cc(O)c(O)cc3C[C@@H]2C(=O)NO)cc1	0.73 µM
COCCCOc1ccc(S(=O)(=O)N2Cc3cc(N)ccc3C[C@@H]2C(=O)NO)cc1	0.039 µM
COc1ccc(CCS(=O)(=O)N2Cc3nccnc3C[C@@H]2C(=O)NO)cc1	6.7 µM
O=C(O)c1ccc(S(=O)(=O)N2Cc3nccnc3C[C@@H]2C(=O)NO)cc1	70 µM
O=C(NO)[C@H]1Cc2cc(O)c(O)cc2CN1S(=O)(=O)c1ccc(-c2ccccc2)cc1	1.29 µM
CCCCCC(=O)Nc1ccc(S(=O)(=O)N2Cc3nccnc3C[C@@H]2C(=O)NO)cc1	7.7 µM
CCCOc1ccc(S(=O)(=O)N2Cc3nccnc3C[C@@H]2C(=O)NO)cc1	1 µM
O=C(NO)[C@H]1Cc2nccnc2CN1S(=O)(=O)c1ccc(OCCCBr)cc1	0.6 µM
CS(=O)(=O)CCCOc1ccc(S(=O)(=O)N2Cc3nccnc3C[C@@H]2C(=O)NO)cc1	1.8 µM
Nc1ccc2c(c1)CN(S(=O)(=O)c1ccc(Oc3ccccc3)cc1)[C@@H](C(=O)NO)C2	0.49 µM
C#Cc1ccc(S(=O)(=O)N2Cc3nccnc3C[C@@H]2C(=O)NO)cc1	0.13 µM
Nc1ccc(Oc2ccc(S(=O)(=O)N3Cc4nccnc4C[C@@H]3C(=O)NO)cc2)cc1	1 µM
Nc1cccc(S(=O)(=O)N2Cc3ccccc3C[C@@H]2C(=O)NO)c1	1.1 µM
O=C(NO)[C@H]1Cc2nccnc2CN1S(=O)(=O)c1ccc(OCCO)cc1	1.5 µM
O=C(NO)[C@H]1Cc2cc(O)c(O)cc2CN1S(=O)(=O)c1cccs1	0.16 µM

SMILES	IC50
O=C(NO)[C@H]1Cc2cc(O)c(O)cc2CN1S(=O)(=O)c1ccc(OCCCc2ccccc2)cc1	0.99 µM
CCCOc1ccc(S(=O)(=O)N2Cc3cc(O)c(O)cc3C[C@@H]2C(=O)NO)cc1	0.63 µM
O=C(NO)[C@H]1Cc2cc(O)c(O)cc2CN1S(=O)(=O)c1ccc(Oc2cnccn2)cc1	0.82 µM
O=C(NO)[C@H]1Cc2nccnc2CN1S(=O)(=O)c1ccc(OCCCc2ccccc2)cc1	0.63 µM
COc1ccc(S(=O)(=O)N2Cc3nccnc3C[C@@H]2C(=O)NO)cc1	0.35 µM
O=C(NO)[C@H]1Cc2nccnc2CN1S(=O)(=O)c1cccs1	0.96 µM
O=C(NO)[C@H]1Cc2nccnc2CN1S(=O)(=O)c1ccc(Oc2cnccn2)cc1	0.11 µM
CCOC(=O)COc1ccc(S(=O)(=O)N2Cc3nccnc3C[C@@H]2C(=O)NO)cc1	1 µM
COc1ccc(S(=O)(=O)N2Cc3cc(N)ccc3C[C@@H]2C(=O)NO)cc1	0.19 µM
CCCCOCCCOc1ccc(S(=O)(=O)N2Cc3nccnc3C[C@@H]2C(=O)NO)cc1	0.26 µM
Cc1ccc(S(=O)(=O)N2Cc3nccnc3C[C@@H]2C(=O)NO)cc1	2.7 µM
CCCCCCS(=O)(=O)N1Cc2nccnc2C[C@@H]1C(=O)NO	4.4 µM
Nc1ccc2c(c1)CN(S(=O)(=O)c1ccc(Oc3ncccn3)cc1)[C@@H](C(=O)NO)C2	4.5 µM
COCCc1ccc(S(=O)(=O)N2Cc3nccnc3C[C@@H]2C(=O)NO)s1	3 µM
CCOC(=O)CCCOc1ccc(S(=O)(=O)N2Cc3nccnc3C[C@@H]2C(=O)NO)cc1	1.1 µM
O=C(NO)[C@H]1Cc2nccnc2CN1S(=O)(=O)c1ccc(Oc2ccncc2)cc1	0.34 µM
CSCCCOc1ccc(S(=O)(=O)N2Cc3nccnc3C[C@@H]2C(=O)NO)cc1	0.1 µM
Nc1ccc(S(=O)(=O)N2Cc3nccnc3C[C@@H]2C(=O)NO)cc1	1.8 µM
O=C(NO)[C@H]1Cc2ccccc2CN1S(=O)(=O)c1cccs1	0.34 µM
CN(C)CCCOc1ccc(S(=O)(=O)N2Cc3nccnc3C[C@@H]2C(=O)NO)cc1	18 µM
COc1ccc(S(=O)(=O)N2Cc3cc(NC(=O)CN)ccc3C[C@@H]2C(=O)NO)cc1	0.28 µM
COc1ccc(S(=O)(=O)N2Cc3cc(N(CC(=O)O)CC(=O)O)ccc3C[C@@H]2C(=O)NO)cc1	0.36 µM
Cc1ccccc1S(=O)(=O)N1Cc2nccnc2C[C@@H]1C(=O)NO	12 µM
CC(C)c1ccc(S(=O)(=O)N2Cc3ccccc3C[C@@H]2C(=O)NO)cc1	5.5 µM
O=C(NO)[C@H]1Cc2ccccc2CN1S(=O)(=O)c1ccccc1	0.042 µM
CCCCOc1ccc(S(=O)(=O)N2Cc3ccccc3C[C@@H]2C(=O)NO)cc1	0.42 µM
COc1ccc(S(=O)(=O)N2Cc3ccccc3C[C@@H]2C(=O)NO)cc1	0.28 µM
